# Data from PubChem BioAssay.
# Active and inactive are the calls of the source.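 The calls were made as follows, unless noted: active = duplicate-averaged activation above buffer control mean plus 5 SD of those controls; inactive = the rest.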
# What was measured:
# [1] = thallium flux activation in parental CHO cells, counter-screen for KCNQ1 potentiator project (AID 493006); settings: parental CHO-K1 cells, FluxOR thallium flux, at 10 µM; stronger effect = higher value
# Method in brief: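 Test system: parental CHO-K1 cells, FluxOR dye-loaded / Probe or stimulus: potassium plus thallium depolarizing stimulus, 5x stock 12.5 mM K2SO4, Tl2SO4 / Timing: overnight 37 °C plating, 90 min dye, 20 min dark compound / Measured by: kinetic thallium-flux fluorescence / Read-out: max-minus-min fluorescence over baseline, percent of buffer-to-R-L3 span / Benchmarks: buffer and R-L3 controls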
# [2] = biological target: Potassium voltage-gated channel subfamily KQT member 1 (Homo sapiens) (UniProt P51787); test: KCNQ1 potassium channel potentiators, confirmation, FluxOR thallium flux, CHO cells, duplicates (AID 493007;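 active = potentiation averaged over duplicate wells exceeding buffer-only control mean by more than 3 SD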;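 as to outcome: cells depolarized by a potassium plus thallium sulfate stimulus after compound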;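 as to potentiation: 0% = buffer-only wells and 100% = R-L3 activator control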); settings: KCNQ1 cell line, FluxOR thallium flux fluorescence, at 10 µM; stronger effect = higher value, % of reference activator effect, buffer zero
# Sequence of Potassium voltage-gated channel subfamily KQT member 1 (Homo sapiens) (P51787 whole entry, looked up): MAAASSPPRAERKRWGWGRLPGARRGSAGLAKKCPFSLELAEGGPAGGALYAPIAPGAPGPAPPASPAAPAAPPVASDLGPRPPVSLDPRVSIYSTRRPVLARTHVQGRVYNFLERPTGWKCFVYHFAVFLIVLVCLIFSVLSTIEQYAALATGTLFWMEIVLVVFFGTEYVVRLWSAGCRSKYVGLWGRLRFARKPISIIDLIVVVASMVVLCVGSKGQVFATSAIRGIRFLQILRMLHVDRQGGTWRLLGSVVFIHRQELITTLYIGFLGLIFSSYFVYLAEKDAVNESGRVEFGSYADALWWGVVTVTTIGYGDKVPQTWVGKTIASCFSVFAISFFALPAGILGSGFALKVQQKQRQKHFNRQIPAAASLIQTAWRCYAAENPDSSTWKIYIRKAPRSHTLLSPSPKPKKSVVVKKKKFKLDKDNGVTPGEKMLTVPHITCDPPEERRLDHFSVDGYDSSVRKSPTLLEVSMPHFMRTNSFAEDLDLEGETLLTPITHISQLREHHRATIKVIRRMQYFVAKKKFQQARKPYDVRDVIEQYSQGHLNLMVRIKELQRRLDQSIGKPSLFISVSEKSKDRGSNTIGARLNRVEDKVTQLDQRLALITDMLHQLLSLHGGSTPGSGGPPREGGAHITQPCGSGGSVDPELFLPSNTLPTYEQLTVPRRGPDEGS
# Method in brief: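 Assay system: CHO cells carrying KCNQ1 | Controls: Buffer and R-L3 controls | Schedule: FluxOR dye loading 90 min, compound exposure 20 min, room temperature | Read-out: Baseline-normalized fluorescence change, percent of buffer-to-R-L3 range | Replicates: Each compound tested in duplicate | Technique: Kinetic thallium influx fluorescence with FluxOR dye, 10 s baseline, 110 s post-stimulus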
# [3] = biological target: Potassium voltage-gated channel subfamily KQT member 2 (Rattus norvegicus) (UniProt O88943); test: rat KCNQ2 channel potentiation, selectivity assay for KCNQ1 potentiator project, KCNQ2-CHO-K1 cells (AID 493009;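 active = mean duplicate potentiation above the buffer control mean plus 5 SD of buffer wells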;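 also: assay conditions were tuned for KCNQ1 rather than KCNQ2 modulators; signal is max minus min fluorescence divided by baseline after thallium stimulus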); settings: FluxOR thallium flux fluorescence, at 10 µM; stronger effect = higher value, scaled: buffer 0, activator control 100
# Sequence of Potassium voltage-gated channel subfamily KQT member 2 (Rattus norvegicus) (O88943 whole entry, looked up): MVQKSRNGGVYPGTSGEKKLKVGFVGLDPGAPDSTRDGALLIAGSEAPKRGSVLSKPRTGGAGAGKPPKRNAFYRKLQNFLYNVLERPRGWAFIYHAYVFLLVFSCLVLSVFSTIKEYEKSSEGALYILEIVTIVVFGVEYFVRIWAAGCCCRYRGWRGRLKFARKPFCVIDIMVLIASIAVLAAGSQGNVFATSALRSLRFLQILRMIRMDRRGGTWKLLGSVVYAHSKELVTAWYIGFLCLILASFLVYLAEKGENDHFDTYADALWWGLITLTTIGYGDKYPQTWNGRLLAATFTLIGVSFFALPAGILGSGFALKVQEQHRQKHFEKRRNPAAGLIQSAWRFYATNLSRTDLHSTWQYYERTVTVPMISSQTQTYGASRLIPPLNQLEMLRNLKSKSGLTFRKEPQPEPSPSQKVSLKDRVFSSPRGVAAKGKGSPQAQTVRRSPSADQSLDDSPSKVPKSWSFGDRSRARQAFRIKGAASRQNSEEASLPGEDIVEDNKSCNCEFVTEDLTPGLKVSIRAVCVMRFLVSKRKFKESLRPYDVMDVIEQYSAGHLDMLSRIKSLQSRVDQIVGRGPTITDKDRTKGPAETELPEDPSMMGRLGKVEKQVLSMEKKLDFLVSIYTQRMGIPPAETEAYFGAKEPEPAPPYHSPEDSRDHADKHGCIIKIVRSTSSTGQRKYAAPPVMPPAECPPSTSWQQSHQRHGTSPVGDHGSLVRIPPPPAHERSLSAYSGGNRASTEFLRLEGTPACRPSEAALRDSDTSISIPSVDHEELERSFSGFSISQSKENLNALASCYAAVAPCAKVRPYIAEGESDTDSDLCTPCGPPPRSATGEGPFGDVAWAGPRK
# [4] = biological target: Potassium voltage-gated channel subfamily KQT member 1 (Homo sapiens) (UniProt P51787); test: KCNQ1 channel current potentiators, confirmation, orthogonal assay for KCNQ1 potentiator project, IonWorks patch clamp, KCNQ1-CHO cells (AID 493184;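 active = current rise at least 3 SD above the untreated control mean in each of two repeat wells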); settings: automated patch clamp current, at 10 µM; stronger effect = higher value
# Method in brief: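 Material: KCNQ1-expressing CHO cells; doses: 10 µM final, single point; probe or stimulus: voltage step from -90 mV holding to +40 mV, 2,000 ms; signal: automated voltage clamp, amphotericin B perforated patch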
Structure (SMILES),outcome [1],outcome [2],outcome [3],outcome [4],activation [1],potentiation [2],potentiation [3]
CCOC(=O)c1ccccc1NC(=O)CSc1nc2ccccc2n1CC(=O)N1CCCC1,inactive,inactive,inactive,inactive,–,–,–
CN(C)c1ccc(-c2nn3c(-c4ccccc4Cl)nnc3s2)cc1,inactive,inactive,inactive,inactive,–,–,–
CC(C)CCn1c(=O)c2ccccc2n2c(=S)[nH]nc12,inactive,inactive,inactive,inactive,–,–,–
O=C(Nc1ccccc1OC(F)F)c1ccc(F)cc1,inactive,inactive,inactive,inactive,–,–,–
Cc1ccc(C)c(NS(=O)(=O)c2cc(C(=O)NCc3ccccn3)ccc2Cl)c1,inactive,inactive,inactive,inactive,–,–,–
COc1ccc(C(=O)c2ccc(OC)c(N)c2)cc1N,–,–,–,inactive,162% (active),38.5% (active),178% (active)
CN1C(=O)C2(Oc3ccccc3C3CC(c4ccccc4)=NN32)c2ccccc21 (stereo not given),inactive,inactive,inactive,inactive,–,–,–
COC(=O)c1cnn(-c2ccc(Cl)cc2)c1/C=N/NC(N)=S,inactive,inactive,inactive,inactive,–,–,–
COc1ccccc1C(=O)NNC(=O)C(=O)NC(C)(C)C,–,–,–,inactive,185% (active),68% (active),246% (active)
COCCCn1c(=S)[nH]c2sc3c(c2c1=O)CCCS3,–,–,inactive,inactive,147% (active),30.5% (active),–
CSC(=S)N/N=C(\C)c1ccccc1,–,–,–,inactive,246% (active),50.5% (active),283% (active)
Cc1ccc(Oc2ccc(NC(=O)Cn3ccsc3=N)cc2)cc1,inactive,inactive,inactive,inactive,–,–,–
COc1ccccc1-c1cc(C(=O)Nc2cccnc2)no1,–,–,–,inactive,314% (active),112% (active),398% (active)
CCOc1ccc(NC(=O)CN(C)C(=O)C2CCN(c3ncnc4sc(C)c(C)c34)CC2)cc1OCC,inactive,inactive,inactive,inactive,–,–,–
O=C(COc1ccccc1[N+](=O)[O-])Nc1cccnc1,–,–,–,inactive,186% (active),41.5% (active),172% (active)
CC(C)CC(=O)NC(=S)Nc1nc(-c2cccc3ccccc23)cs1,inactive,–,–,inactive,–,60% (active),156% (active)
O=C(NC(=S)N1CCN(C/C=C/c2ccccc2)CC1)c1c(F)cccc1F,–,–,inactive,inactive,139% (active),28.5% (active),–
O=C(COC(=O)c1ccccc1)Nc1ccccc1N1CCOCC1,inactive,inactive,inactive,inactive,–,–,–
Cc1cc(C)cc(C(=O)OCC(=O)NCC(F)(F)F)c1,inactive,inactive,inactive,inactive,–,–,–
Cc1ccccc1C(=O)NCc1ccncc1,inactive,inactive,inactive,inactive,–,–,–

Structure (SMILES),outcome [1],outcome [2],outcome [3],outcome [4],activation [1],potentiation [2],potentiation [3]
CC(=O)c1c(N)[nH]c(-c2ccccc2)nc1=S,inactive,inactive,inactive,inactive,–,–,–
Cc1ccc2sc(N(CCCN(C)C)C(=O)CCS(=O)(=O)c3ccccc3)nc2c1C,inactive,inactive,inactive,inactive,–,–,–
Cc1cc(/C=C2\SC(=Nc3ccc(F)cc3)NC2=O)c(C)n1-c1ccc(S(N)(=O)=O)cc1,inactive,inactive,inactive,inactive,–,–,–
O=C1CCC(c2ccc(-n3ccnc3)cc2)=NN1,inactive,inactive,inactive,inactive,–,–,–
CN(C)CCCn1c(=O)n(C2CCCCC2)c(=O)c2c3c(sc21)CCCCC3,–,–,–,inactive,167% (active),224% (active),154% (active)
C/C(=N/NC(=O)c1ccc(Br)o1)c1ccc(C)o1,inactive,inactive,inactive,inactive,–,–,–
Fc1cccc(/C=N/NC(=S)Nc2ccccc2Cl)c1,inactive,–,–,inactive,–,41.5% (active),158% (active)
Cc1ccc(Sc2ccc(CN3CCCC3)cc2[N+](=O)[O-])cc1,inactive,inactive,inactive,inactive,–,–,–
Cc1cc(C)n(-c2nc3ccccc3nc2N2CCN(C(=O)c3ccc(Cl)cc3)CC2)n1,inactive,inactive,inactive,inactive,–,–,–
COc1cc(C(=O)NC(=S)NC(C)C)cc(OC)c1OC,inactive,inactive,inactive,inactive,–,–,–
CCCCCc1ccc(C(=O)CCCC)c(=S)[nH]1,–,–,–,inactive,277% (active),154% (active),300% (active)
Cc1ccccc1NC(=S)NNC(=O)c1csc2c1CCC(C)C2 (stereo not given),–,–,–,inactive,174% (active),30% (active),200% (active)
O=C(NCc1ccccc1)c1onc(CSc2ccc(F)cc2)c1C(=O)NCCCN1CCOCC1,inactive,inactive,inactive,inactive,–,–,–
CC1=CC(=O)C(C(C)C)=CC1=NC(=O)c1ccc(C)cc1,inactive,inactive,inactive,inactive,–,–,–
CC(C)N(C(=O)CSc1ncnc2sc(-c3ccccc3)cc12)C(C)C,inactive,inactive,inactive,inactive,–,–,–
CC1CCCCN1S(=O)(=O)c1ccc(S(=O)(=O)N(CC(=O)Nc2ccccc2)Cc2cccs2)cc1 (stereo not given),inactive,inactive,inactive,inactive,–,–,–
COc1cc(-c2nnc(COC(=O)c3cccn3C)o2)cc(OC)c1OC,inactive,inactive,inactive,inactive,–,–,–
CSC(=S)N/N=C/c1ccc(N(C)C)cc1,inactive,inactive,inactive,inactive,–,–,–
CCCSC(=S)c1c(C)[nH]n(-c2ccccc2)c1=O,–,–,–,inactive,352% (active),165% (active),432% (active)
CCCOc1ccc(Cc2nc(N)nc(N)n2)cc1,inactive,inactive,inactive,inactive,–,–,–

Structure (SMILES),outcome [1],outcome [2],outcome [3],outcome [4],activation [1],potentiation [2],potentiation [3]
Nc1cc(=O)[nH]c(SCC(=O)N2CCN(S(=O)(=O)c3ccc4ccccc4c3)CC2)n1,inactive,inactive,inactive,inactive,–,–,–
O=C(NCc1ccccc1)/C(=C/c1ccccc1)NC(=O)c1ccco1,inactive,inactive,inactive,inactive,–,–,–
O=C(NCc1ccc(F)cc1)C1CCC(CNS(=O)(=O)c2ccccc2)CC1 (stereo not given),inactive,inactive,inactive,inactive,–,–,–
C#CC1(NC(=O)NCCCC)CCCCC1,inactive,inactive,inactive,inactive,–,–,–
Oc1ccc(N=Nc2ccc3c(c2)OCCO3)c2cccnc12,–,–,–,inactive,261% (active),92.5% (active),384% (active)
Cc1cc(N2CCN(C)CC2)nc2ccc(NC(=S)NCCCN3CCc4ccccc4C3)cc12,inactive,inactive,inactive,inactive,–,–,–
COC(=O)c1c(NS(=O)(=O)c2ccc3ccccc3c2)sc2c1CCCC2,–,–,–,inactive,216% (active),60.5% (active),232% (active)
CCCc1cc(=O)n2[nH]c(C)c(-c3ccc(Cl)cc3)c2n1,–,–,–,inactive,180% (active),23% (active),172% (active)
O=C1C=C(NCc2ccccc2)c2ccccc2C1=O,–,–,inactive,inactive,140% (active),24% (active),–
CC(C)CSC1=NSC2=NC(=O)/C(=C\c3ccccc3)C(=N)N12,–,–,–,inactive,198% (active),58% (active),204% (active)
O=C(NC(=S)N1CCCC1)c1ccc(Cl)cc1,–,inactive,inactive,inactive,150% (active),–,–
Cn1c(=O)c2nc3ccccc3nc2n(C)c1=O,–,–,–,inactive,168% (active),30.5% (active),184% (active)
Cc1cc(C(=O)OCC(=O)NCc2ccco2)c(C)n1-c1ccc(F)cc1,–,–,–,inactive,283% (active),116% (active),323% (active)
O=C(COc1ccccc1F)Nc1ccc(S(=O)(=O)NCc2ccco2)cc1,inactive,inactive,inactive,inactive,–,–,–
COC(=O)CSc1nc(N)c2c3c(sc2n1)C(c1ccccc1)SC(c1ccccc1)C3 (stereo not given),inactive,inactive,inactive,inactive,–,–,–
Cn1cccc1/C=N/n1c(-c2ccc(C(C)(C)C)cc2)n[nH]c1=S,inactive,–,inactive,inactive,–,266% (active),–
O=C(Nc1cccc2cccnc12)c1ccc(Br)o1,inactive,inactive,inactive,inactive,–,–,–
CCNC(=S)N=Nc1c(O)n(Cc2ccc(Cl)cc2)c2ccccc12,inactive,–,–,inactive,–,37% (active),172% (active)
Cc1ccc2c(c1)c(C)c(C)n2CC(O)CN1CCCCC1C (stereo not given),inactive,inactive,inactive,inactive,–,–,–
CCN(CC)CCn1c(=S)[nH]c2cc(C(=O)NCc3ccc(C)cc3)ccc2c1=O,inactive,inactive,inactive,inactive,–,–,–
